Test results as given in ChEMBL document CHEMBL2146438, “Radiolabeled cyclosaligenyl monophosphates of 5-iodo-2'-deoxyuridine, 5-iodo-3'-fluoro-2',3'-dideoxyuridine, and 3'-fluorothymidine for molecular radiotherapy of cancer: synthesis and biological evaluation” (J Med Chem, 2012).
Active and inactive are the calls of the source. No cut-off for these calls is given here.

Experiments:
Cholinesterase = Cholinesterase (Homo sapiens, UniProt P06276); experiment: Inhibition of human BChE after 30 mins by microplate reader method
[1] = Cellular uptake in human OVCAR3 cell nucleus assessed as per 10^3 cells after 1 hr by gamma counting; type: ADME, cell-based; details: ovcar-3, 1 h
Outline: (§1)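 OVCAR-3 cells incubated 1 h with 55.5 (0.04) kBq/mL 125I-labelled agent (diastereomer mixtures or resolved slow isomers); fractionated either immediately or after 24 h further growth in fresh nonradioactive medium; 125I in cytoplasm and nucleus counted as cpm/10^3 cells with std dev.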

[2] = Cellular uptake in human OVCAR3 cell cytoplasm assessed as per 10^3 cells after 1 hr by gamma counting; type: ADME, cell-based; details: ovcar-3, 1 h; outline: as §1
[3] = Cellular uptake in human OVCAR3 cell nucleus assessed as per 10^3 cells after 24 hrs by gamma counting; type: ADME, cell-based; details: ovcar-3, 24 h; outline: as §1
[4] = Cellular uptake in human OVCAR3 cell cytoplasm assessed as per 10^3 cells after 24 hrs by gamma counting; type: ADME, cell-based; details: ovcar-3, 24 h; outline: as §1
LS174T [5] = experiment: Cytotoxicity against human LS 174T cells assessed as incorporation of radioisotope at 185 kBq/mL after 4 hrs by gamma counting; type: functional, cell-based; details: tested as the 125I-labelled form
Outline: (§2)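 LS 174T cells exposed 4 h to 185 kBq/mL 125I agent, harvested immediately and plated for clonogenic survival (relative to untreated controls); 125I retained in nuclear DNA measured as mBq/cell.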

LS174T [6] = experiment: Cytotoxicity against human LS 174T cells assessed as colony formation at 185 kBq/mL after 4 hrs by clonogenic assay relative to control; type: functional, cell-based; details: tested as the 125I-labelled form; outline: as §2
[7] = Half life of the compound in phosphate buffer at pH 7.3; type: physicochemical
[8] = Cytotoxicity against human LS 174T cells assessed as colony formation at 114.5 kBq/mL incubated for 4 hrs measured after 21 days by clonogenic assay; type: functional, LS174T
Outline: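 LS 174T cells exposed 4 h to 114.5 kBq/mL 125I agent, cultured 24 h in nonradioactive medium, then harvested and plated; colonies counted after 21 days; surviving fraction = treated colonies / untreated control colonies.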

[9] = Chemical stability of the compound in phosphate buffer at pH 7.3; type: physicochemical
U-87MG ATCC [10] = experiment: Cytotoxicity against human U87MG cells assessed as cell death at 18.5 kBq/mL after 8 weeks by clonogenic assay; type: functional, cell-based; details: tested as the 125I-labelled form
Outline: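 U-87 MG cells treated 24 h with increasing 125I agent concentrations, then grown in fresh medium; colony formation followed up to eight weeks versus vehicle-treated controls.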

[11] = Cellular uptake in human OVCAR3 cytoplasm at 55.5 kBq/mL incubated for 1 hr followed by compound wash out measured after 24 hrs by gamma counting; type: ADME, cell-based; details: ovcar-3, 1 h; outline: as §1
U-87MG ATCC [12] = experiment: Cytotoxicity against human U87MG cells at 4.76 kBq/mL assessed as cell survival incubated for 1 hr followed by compound wash out measured after 24 hrs by clonogenic assay; type: functional, cell-based; details: tested as the 125I-labelled form
Outline: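 U-87 MG cells treated 1 h with 4.76 kBq/mL 125I agent, then plated immediately or grown 24 h in fresh medium before clonogenic assay; surviving fraction relative to untreated control colonies.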

Nucleic Acid [13] = experiment: Binding affinity to human U87MG cell DNA at 19.6 kBq/mL after 40 hrs by gamma counting; type: nucleic-acid assay; details: U-87MG ATCC, tested as the 125I-labelled form
Outline: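 U-87 MG cells incubated 40 h with 19.6 kBq/mL 125I-labelled agent; 125I in DNA measured (genomic tips DNA isolation), expressed as mBq 125I/cell.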

Nucleic Acid [14] = experiment: Binding affinity to human U87MG cell DNA at 185 kBq/mL after 120 hrs by gamma counting; type: nucleic-acid assay; details: U-87MG ATCC, tested as the 125I-labelled form
Outline: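 U-87 MG glioblastoma cells exposed continuously to 185 kBq/mL 125I-labelled agent for 120 h; DNA isolated and DNA-associated 125I counted.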

Nucleic Acid [15] = experiment: Binding affinity to human U87MG cell DNA at 27.3 kBq/mL incubated for 24 hrs followed by compound wash out measured after 144 hrs by gamma counting; type: nucleic-acid assay; details: U-87MG ATCC, tested as the 125I-labelled form
Outline: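 U-87 MG cells treated 24 h with 27.3 kBq/mL 125I-labelled agent, then grown a further 144 h in fresh medium; 125I retained in DNA counted.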

Cholinesterase, sequence (P06276 whole entry): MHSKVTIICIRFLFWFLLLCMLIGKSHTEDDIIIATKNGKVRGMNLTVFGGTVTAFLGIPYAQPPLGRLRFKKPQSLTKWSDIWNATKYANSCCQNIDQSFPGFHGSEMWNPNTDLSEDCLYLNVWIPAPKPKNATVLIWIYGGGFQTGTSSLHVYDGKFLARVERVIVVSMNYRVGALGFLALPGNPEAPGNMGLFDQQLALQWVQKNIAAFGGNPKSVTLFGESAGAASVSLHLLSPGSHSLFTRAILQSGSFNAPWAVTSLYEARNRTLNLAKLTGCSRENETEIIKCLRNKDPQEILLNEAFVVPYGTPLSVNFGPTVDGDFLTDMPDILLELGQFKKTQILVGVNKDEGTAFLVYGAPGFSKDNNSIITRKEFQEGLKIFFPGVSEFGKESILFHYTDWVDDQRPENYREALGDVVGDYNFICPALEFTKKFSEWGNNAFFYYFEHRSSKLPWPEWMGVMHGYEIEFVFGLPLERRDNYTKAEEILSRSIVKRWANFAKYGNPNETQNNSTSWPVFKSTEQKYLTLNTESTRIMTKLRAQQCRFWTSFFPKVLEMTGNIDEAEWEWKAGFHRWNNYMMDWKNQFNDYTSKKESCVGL

Cc1cccc2c1OP(=O)(OC[C@H]1O[C@@H](n3cc(I)c(=O)[nH]c3=O)C[C@@H]1O)OC2 (stereo in doubt; form 1)
IC50 (Cholinesterase): > 7000 µM

Cc1cn([C@H]2C[C@H](F)[C@@H](COP3(=O)OCc4c(F)c(C(C)(C)C)cc(C(C)(C)C)c4O3)O2)c(=O)[nH]c1=O (stereo in doubt; form 1)
IC50 (Cholinesterase): 0.203 µM

O=c1[nH]c(=O)n([C@H]2C[C@H](O)[C@@H](COP3(=O)OCc4ccccc4O3)O2)cc1I (stereo in doubt; form 2)
IC50 (Cholinesterase): 0.0092 µM

O=c1[nH]c(=O)n([C@H]2C[C@H](OP3(=O)OCc4ccccc4O3)[C@@H](COP3(=O)OCc4ccccc4O3)O2)cc1[125I] (some centres undefined)
Drug uptake [1]: 6.4 cpm
Drug uptake [2]: 97.6 cpm
Drug uptake [3]: 18.1 cpm
Drug uptake [4]: 37.3 cpm

Cc1cn([C@H]2C[C@H](F)[C@@H](COP3(=O)OCc4c(F)c(C(C)(C)C)cc(C(C)(C)C)c4O3)O2)c(=O)[nH]c1=O (stereo in doubt; form 2)
IC50 (Cholinesterase): 0.0426 µM

Cc1cn([C@H]2C[C@H](O)[C@@H](COP3(=O)OCc4c(F)c(C(C)(C)C)cc(C(C)(C)C)c4O3)O2)c(=O)[nH]c1=O (stereo in doubt; form 2)
IC50 (Cholinesterase): 0.376 µM

Cc1cccc2c1OP(=O)(OC[C@H]1O[C@@H](n3cc(I)c(=O)[nH]c3=O)C[C@@H]1O)OC2 (stereo in doubt; form 4)
Activity (LS174T [5]): Active
Activity (LS174T [6]): Active

O=c1[nH]c(=O)n([C@H]2C[C@H](O)[C@@H](COP3(=O)OCc4ccccc4O3)O2)cc1[125I] (stereo in doubt; form 2)
t1/2 [7]: 7.6 h
Activity [8]: 38%
Drug uptake ([1]; 1 h): 4.9 cpm
Drug uptake ([2]; 1 h): 14.8 cpm
Drug uptake ([3]; 24 h): 31.3 cpm
K [9]: 1.52 ×10⁻³ /min
Drug uptake ([4]; 24 h): 6 cpm

CC(C)(C)c1cc(C(C)(C)C)c2c(c1F)COP(=O)(OC[C@H]1O[C@@H](n3cc([125I])c(=O)[nH]c3=O)C[C@@H]1F)O2 (stereo in doubt; form 2)
t1/2 [7]: 51.5 h
K [9]: 2.24 ×10⁻⁴ /min

O=c1[nH]c(=O)n([C@H]2C[C@H](O)[C@@H](COP3(=O)OCc4ccccc4O3)O2)cc1I (stereo in doubt; form 3)
Activity (U-87MG ATCC [10]): Active

CC(C)(C)c1cc(C(C)(C)C)c2c(c1F)COP(=O)(OC[C@H]1O[C@@H](n3cc(I)c(=O)[nH]c3=O)C[C@@H]1O)O2 (stereo in doubt; form 2)
t1/2 [7]: 61.5 h
IC50 (Cholinesterase): 0.0501 µM
K [9]: 1.88 ×10⁻⁴ /min

O=c1[nH]c(=O)n([C@H]2C[C@H](O)[C@@H](COP3(=O)OCc4ccccc4O3)O2)cc1I (stereo in doubt; form 1)
IC50 (Cholinesterase): 1.28 µM

Cc1cccc2c1OP(=O)(O[C@H]1C[C@H](n3cc([125I])c(=O)[nH]c3=O)O[C@@H]1CO)OC2 (some centres undefined)
Drug uptake [1]: 2 cpm
Drug uptake [2]: 6.2 cpm
Drug uptake [3]: 15.7 cpm
Drug uptake [4]: 1.4 cpm

CC(C)(C)c1cc(C(C)(C)C)c2c(c1F)COP(=O)(OC[C@H]1O[C@@H](n3cc([125I])c(=O)[nH]c3=O)C[C@@H]1O)O2 (stereo in doubt; 8b)
Drug uptake ([1]; 1 h): 7.9 cpm
Drug uptake ([2]; 1 h): 88.3 cpm
Drug uptake ([3]; 24 h): 92.2 cpm
Drug uptake ([4]; 24 h): 3.2 cpm
Drug uptake [11]: > 230%

CC(C)(C)c1cc(C(C)(C)C)c2c(c1F)COP(=O)(O[C@H]1C[C@H](n3cc(I)c(=O)[nH]c3=O)O[C@@H]1CO)O2 (stereo in doubt; form 1)
t1/2 [7]: 15.1 h
K [9]: 7.66 ×10⁻⁴ /min

Cc1cccc2c1OP(=O)(OC[C@H]1O[C@@H](n3cc([125I])c(=O)[nH]c3=O)C[C@@H]1O)OC2 (stereo in doubt; 7b)
Drug uptake ([1]; 1 h): 4.5 cpm
Drug uptake ([2]; 1 h): 11.7 cpm
Drug uptake ([3]; 24 h): 25.9 cpm
Drug uptake ([4]; 24 h): 1.6 cpm
Drug uptake [11]: Active

Cc1cccc2c1OP(=O)(OC[C@H]1O[C@@H](n3cc([125I])c(=O)[nH]c3=O)C[C@@H]1O)OC2 (stereo in doubt; form 2)
t1/2 [7]: 25 h
Drug uptake ([1]; 1 h): 5.4 cpm
Drug uptake ([2]; 1 h): 13 cpm
Drug uptake ([3]; 24 h): 29.3 cpm
K [9]: 4.63 ×10⁻⁴ /min
Drug uptake ([4]; 24 h): 1.8 cpm

CC(C)(C)c1cc(C(C)(C)C)c2c(c1F)COP(=O)(OC[C@H]1O[C@@H](n3cc(I)c(=O)[nH]c3=O)C[C@@H]1F)O2 (stereo in doubt; form 2)
t1/2 [7]: 52 h
IC50 (Cholinesterase): 0.0198 µM
K [9]: 2.22 ×10⁻⁴ /min

CC(C)(C)c1cc(C(C)(C)C)c2c(c1F)COP(=O)(OC[C@H]1O[C@@H](n3cc(I)c(=O)[nH]c3=O)C[C@@H]1O)O2 (stereo in doubt; form 1)
t1/2 [7]: 47.9 h
K [9]: 2.41 ×10⁻⁴ /min

O=c1[nH]c(=O)n([C@H]2C[C@H](O)[C@@H](COP3(=O)OCc4ccccc4O3)O2)cc1[125I] (stereo in doubt; 6b)
Drug uptake ([1]; 1 h): 5.7 cpm
Drug uptake ([2]; 1 h): 20.2 cpm
Drug uptake ([3]; 24 h): 39.4 cpm
Drug uptake ([4]; 24 h): 7.3 cpm
Drug uptake [11]: Active

Cc1cccc2c1OP(=O)(O[C@H]1C[C@H](n3cc(I)c(=O)[nH]c3=O)O[C@@H]1CO)OC2 (stereo in doubt; form 2)
t1/2 [7]: 14.2 h
K [9]: 8.13 ×10⁻⁴ /min

Cc1cccc2c1OP(=O)(OC[C@H]1O[C@@H](n3cc(I)c(=O)[nH]c3=O)C[C@@H]1O)OC2 (stereo in doubt; form 3)
Activity (LS174T [5]): Active

O=c1[nH]c(=O)n([C@H]2C[C@H](OP3(=O)OCc4ccccc4O3)[C@@H](CO)O2)cc1I (stereo in doubt; form 2)
t1/2 [7]: 7.1 h
K [9]: 1.64 ×10⁻³ /min

CC(C)(C)c1cc(C(C)(C)C)c2c(c1F)COP(=O)(OC[C@H]1O[C@@H](n3cc(I)c(=O)[nH]c3=O)C[C@@H]1O)O2 (stereo in doubt; form 3)
IC50 (Cholinesterase): 1.14 µM

Cc1cn([C@H]2C[C@H](O)[C@@H](COP3(=O)OCc4c(F)c(C(C)(C)C)cc(C(C)(C)C)c4O3)O2)c(=O)[nH]c1=O (stereo in doubt; form 1)
IC50 (Cholinesterase): 23.6 µM

Cc1cccc2c1OP(=O)(O[C@H]1C[C@H](n3cc(I)c(=O)[nH]c3=O)O[C@@H]1CO)OC2 (stereo in doubt; form 1)
t1/2 [7]: 12.2 h
K [9]: 9.46 ×10⁻⁴ /min

Cc1cccc2c1OP(=O)(OC[C@H]1O[C@@H](n3cc([125I])c(=O)[nH]c3=O)C[C@@H]1OP1(=O)OCc3cccc(C)c3O1)OC2 (some centres undefined)
Drug uptake [1]: 6 cpm
Drug uptake [2]: 97.1 cpm
Drug uptake [3]: 24.5 cpm
Drug uptake [4]: 13.4 cpm

CC(C)(C)c1cc(C(C)(C)C)c2c(c1F)COP(=O)(OC[C@H]1O[C@@H](n3cc(I)c(=O)[nH]c3=O)C[C@@H]1F)O2 (stereo in doubt)
Activity (U-87MG ATCC [12]): inactive

Cc1cccc2c1OP(=O)(OC[C@H]1O[C@@H](n3cc(I)c(=O)[nH]c3=O)C[C@@H]1O)OC2 (stereo in doubt; form 2)
IC50 (Cholinesterase): 0.0612 µM

CC(C)(C)c1cc(C(C)(C)C)c2c(c1F)COP(=O)(O[C@H]1C[C@H](n3cc([125I])c(=O)[nH]c3=O)O[C@@H]1CO)O2 (some centres undefined)
Drug uptake [1]: 4.3 cpm
Drug uptake [2]: 62.5 cpm
Drug uptake [3]: 66.7 cpm
Drug uptake [4]: 2.7 cpm

O=c1[nH]c(=O)n([C@H]2C[C@H](OP3(=O)OCc4ccccc4O3)[C@@H](CO)O2)cc1I (stereo in doubt; form 1)
t1/2 [7]: 5.3 h
K [9]: 2.05 ×10⁻³ /min

O=c1[nH]c(=O)n([C@H]2C[C@H](OP3(=O)OCc4ccccc4O3)[C@@H](CO)O2)cc1[125I] (some centres undefined)
Drug uptake [1]: 2.1 cpm
Drug uptake [2]: 7.2 cpm
Drug uptake [3]: 30.2 cpm
Drug uptake [4]: 2.7 cpm

CC(C)(C)c1cc(C(C)(C)C)c2c(c1F)COP(=O)(OC[C@H]1O[C@@H](n3cc(I)c(=O)[nH]c3=O)C[C@@H]1F)O2 (stereo in doubt; form 1)
t1/2 [7]: 39.6 h
IC50 (Cholinesterase): 0.549 µM
K [9]: 2.92 ×10⁻⁴ /min

O=c1[nH]c(=O)n([C@H]2C[C@H](O)[C@@H](COP3(=O)OCc4ccccc4O3)O2)cc1I (stereo in doubt; form 4)
Activity (Nucleic Acid [13]): Active
Activity (Nucleic Acid [14]): Active
Activity (U-87MG ATCC [10]): Active
Activity (Nucleic Acid [15]): Active
